Assay results taken from ChEMBL document CHEMBL1138195, “Highly chiral muscarinic ligands: the discovery of (2S,2'R,3'S,5'R)-1-methyl-2-(2-methyl-1,3-oxathiolan-5-yl)pyrrolidine 3-sulfoxide methyl iodide, a potent, functionally selective, M2 partial agonist” (J Med Chem, 2006).

Legend:
[1] = biological target: T1, Muscarinic acetylcholine receptor M1 (Homo sapiens) (UniProt P11229); test: Antagonist affinity at muscarinic M1 receptor in rabbit vas deferens; assay type: functional, tissue-based; settings: Oryctolagus cuniculus, target entry is the homologue from another species
T1 sequence (whole entry): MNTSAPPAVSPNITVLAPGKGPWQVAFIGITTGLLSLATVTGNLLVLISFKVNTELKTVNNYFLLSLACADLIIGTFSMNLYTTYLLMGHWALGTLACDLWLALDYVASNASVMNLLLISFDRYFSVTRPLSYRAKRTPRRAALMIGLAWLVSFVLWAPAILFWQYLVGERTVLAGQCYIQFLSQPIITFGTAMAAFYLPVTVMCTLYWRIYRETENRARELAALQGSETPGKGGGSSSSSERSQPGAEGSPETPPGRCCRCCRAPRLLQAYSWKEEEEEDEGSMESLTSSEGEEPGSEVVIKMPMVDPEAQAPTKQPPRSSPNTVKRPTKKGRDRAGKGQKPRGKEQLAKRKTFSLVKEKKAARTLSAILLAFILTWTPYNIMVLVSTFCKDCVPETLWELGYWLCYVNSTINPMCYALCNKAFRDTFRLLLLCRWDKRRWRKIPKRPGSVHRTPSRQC
Outline: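 Field-stimulated (0.1 ms, 2 Hz, 10-15 V), contractions recorded isometrically after 1 h equilibration. Cumulative dose-response curves against p-Cl-McN-A-343 reference. Antagonists incubated 60 min before the repeat curve. Reported as pD2 (-log ED50) with intrinsic activity, or as pKb.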

[2] = biological target: T2, Muscarinic acetylcholine receptor M2 (Homo sapiens) (UniProt P08172); test: Agonist potency at muscarinic M2 receptor in guinea pig atrium; assay type: functional, tissue-based; settings: Cavia porcellus; Cardiac atrium; target entry is the homologue from another species
T2 sequence (whole entry): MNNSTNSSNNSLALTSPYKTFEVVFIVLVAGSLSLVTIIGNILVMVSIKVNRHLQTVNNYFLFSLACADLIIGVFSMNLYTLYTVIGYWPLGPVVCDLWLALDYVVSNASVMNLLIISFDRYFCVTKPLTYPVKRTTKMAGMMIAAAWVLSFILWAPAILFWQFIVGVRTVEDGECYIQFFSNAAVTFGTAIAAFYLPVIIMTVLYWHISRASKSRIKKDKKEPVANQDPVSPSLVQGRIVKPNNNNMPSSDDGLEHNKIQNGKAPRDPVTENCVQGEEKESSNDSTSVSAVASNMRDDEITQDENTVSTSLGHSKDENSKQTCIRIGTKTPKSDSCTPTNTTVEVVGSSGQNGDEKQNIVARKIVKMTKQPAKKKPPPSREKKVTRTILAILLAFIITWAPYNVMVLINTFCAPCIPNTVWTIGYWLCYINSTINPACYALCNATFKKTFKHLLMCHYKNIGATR
Outline: (§1)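 Guinea pig left atria in PSS at 30 °C, paced by square-wave pulses (1 ms, 1 Hz, 5-10 V). Inotropic force recorded isometrically after 2 h equilibration, with cumulative dose-response curves to arecaidine propargyl ester as reference. Antagonists incubated 60 min after a 30 min wash, then the curve was repeated. Values given as pD2 with intrinsic activity, or as pKb.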

[3] = biological target: T2, Muscarinic acetylcholine receptor M2 (Homo sapiens); test: Antagonist affinity at muscarinic M2 receptor in guinea pig atrium; assay type: functional, tissue-based; settings: Cavia porcellus; Cardiac atrium; target entry is the homologue from another species; outline: as §1
[4] = biological target: Muscarinic acetylcholine receptor M3 (Cavia porcellus) (UniProt Q8VH26); test: Agonist potency at muscarinic M3 receptor in guinea pig ileum; assay type: functional, tissue-based
Sequence of Muscarinic acetylcholine receptor M3 (Cavia porcellus) (Q8VH26 1-587): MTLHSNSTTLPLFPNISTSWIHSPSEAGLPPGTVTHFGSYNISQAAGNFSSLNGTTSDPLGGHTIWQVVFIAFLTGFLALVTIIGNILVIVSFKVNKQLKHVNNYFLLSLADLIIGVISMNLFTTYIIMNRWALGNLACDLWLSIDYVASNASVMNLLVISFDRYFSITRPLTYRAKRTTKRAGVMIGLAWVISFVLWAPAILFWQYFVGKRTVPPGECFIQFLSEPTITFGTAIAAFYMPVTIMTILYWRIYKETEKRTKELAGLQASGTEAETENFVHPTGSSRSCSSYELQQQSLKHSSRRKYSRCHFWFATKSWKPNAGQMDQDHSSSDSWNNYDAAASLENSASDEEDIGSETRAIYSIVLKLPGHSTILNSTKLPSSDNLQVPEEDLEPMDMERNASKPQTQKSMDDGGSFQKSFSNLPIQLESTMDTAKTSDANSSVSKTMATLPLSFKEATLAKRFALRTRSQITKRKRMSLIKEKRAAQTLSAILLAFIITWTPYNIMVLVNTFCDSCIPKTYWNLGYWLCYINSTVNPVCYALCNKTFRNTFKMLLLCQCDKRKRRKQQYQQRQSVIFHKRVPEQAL
Outline: (§2)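 Isolated guinea pig tissue contractions, measured against arecaidine propargyl ester control curves. Agonists: cumulative dose-response curve after a 30 min wash, responses as % of the control maximum. Antagonists: 60 min incubation, then a new agonist curve. Parallel time-control tissues were run. Values expressed as pD2 (-log ED50) with intrinsic activity, or as pKb (-log Kb).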

[5] = biological target: Muscarinic acetylcholine receptor M3 (Cavia porcellus) (UniProt Q8VH26); test: Antagonist affinity at muscarinic M3 receptor in guinea pig ileum; assay type: functional, tissue-based; outline: as §2
[6] = biological target: T3, Muscarinic acetylcholine receptor M4 (Homo sapiens) (UniProt P08173); test: Antagonist affinity at muscarinic M4 receptor in guinea pig lung strips; assay type: functional; settings: Cavia porcellus, target entry is the homologue from another species; outline: as §2
T3 sequence (whole entry): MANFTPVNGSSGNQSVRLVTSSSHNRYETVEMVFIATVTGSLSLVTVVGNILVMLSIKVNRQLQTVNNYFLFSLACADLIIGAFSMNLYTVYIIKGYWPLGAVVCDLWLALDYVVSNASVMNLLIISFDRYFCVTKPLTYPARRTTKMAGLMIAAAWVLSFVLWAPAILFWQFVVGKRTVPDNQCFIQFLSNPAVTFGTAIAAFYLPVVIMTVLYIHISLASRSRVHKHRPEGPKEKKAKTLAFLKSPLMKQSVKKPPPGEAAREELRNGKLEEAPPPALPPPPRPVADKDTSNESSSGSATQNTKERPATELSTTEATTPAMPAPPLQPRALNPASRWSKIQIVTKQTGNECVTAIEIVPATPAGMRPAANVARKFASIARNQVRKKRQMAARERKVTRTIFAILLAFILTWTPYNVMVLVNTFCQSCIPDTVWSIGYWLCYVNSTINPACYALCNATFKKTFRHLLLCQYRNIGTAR

[7] = biological target: T4, Muscarinic acetylcholine receptor M5 (Homo sapiens, UniProt P08912); test: Binding affinity to cloned human muscarinic M5 receptor expressed in CHO cells; assay type: cell-based
T4 sequence (P08912 whole entry): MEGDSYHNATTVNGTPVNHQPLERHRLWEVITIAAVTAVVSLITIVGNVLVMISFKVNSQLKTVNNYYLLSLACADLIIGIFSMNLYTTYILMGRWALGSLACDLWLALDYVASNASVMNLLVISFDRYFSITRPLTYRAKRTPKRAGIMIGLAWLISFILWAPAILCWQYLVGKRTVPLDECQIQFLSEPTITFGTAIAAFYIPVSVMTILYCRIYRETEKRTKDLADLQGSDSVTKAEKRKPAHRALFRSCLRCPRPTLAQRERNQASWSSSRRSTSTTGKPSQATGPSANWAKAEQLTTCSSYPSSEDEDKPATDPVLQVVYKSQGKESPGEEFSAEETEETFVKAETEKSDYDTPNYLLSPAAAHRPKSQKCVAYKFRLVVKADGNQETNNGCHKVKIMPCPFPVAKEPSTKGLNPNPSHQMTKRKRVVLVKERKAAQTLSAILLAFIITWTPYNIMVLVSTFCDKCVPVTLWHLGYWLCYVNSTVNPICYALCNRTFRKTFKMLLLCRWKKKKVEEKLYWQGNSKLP
Outline: (§3)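 Membranes from CHO cells stably expressing human hm2, hm4 or hm5 receptors, at 70, 50 and 25 µg/mL protein respectively. 0.2 nM [3H]NMS displaced by unlabelled ligand for 120 min at room temperature, in 25 mM sodium phosphate with 5 mM MgCl2, pH 7.4. Rapid filtration, then scintillation counting. Mean of at least three experiments.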

[8] = biological target: T5, Muscarinic acetylcholine receptor M1 (Homo sapiens, UniProt P11229); test: Binding affinity to cloned human muscarinic M1 receptor expressed in CHO cells; assay type: cell-based
T5 sequence (P11229 whole entry): T1 sequence (whole entry)

[9] = biological target: T6, Muscarinic acetylcholine receptor M2 (Homo sapiens, UniProt P08172); test: Binding affinity to cloned human muscarinic M2 receptor expressed in CHO cells; assay type: cell-based; outline: as §3
T6 sequence (P08172 whole entry): T2 sequence (whole entry)

[10] = biological target: Muscarinic acetylcholine receptor M3 (Homo sapiens, UniProt P20309); test: Binding affinity to cloned human muscarinic M3 receptor expressed in CHO cells; assay type: cell-based
Sequence of Muscarinic acetylcholine receptor M3 (P20309 whole entry): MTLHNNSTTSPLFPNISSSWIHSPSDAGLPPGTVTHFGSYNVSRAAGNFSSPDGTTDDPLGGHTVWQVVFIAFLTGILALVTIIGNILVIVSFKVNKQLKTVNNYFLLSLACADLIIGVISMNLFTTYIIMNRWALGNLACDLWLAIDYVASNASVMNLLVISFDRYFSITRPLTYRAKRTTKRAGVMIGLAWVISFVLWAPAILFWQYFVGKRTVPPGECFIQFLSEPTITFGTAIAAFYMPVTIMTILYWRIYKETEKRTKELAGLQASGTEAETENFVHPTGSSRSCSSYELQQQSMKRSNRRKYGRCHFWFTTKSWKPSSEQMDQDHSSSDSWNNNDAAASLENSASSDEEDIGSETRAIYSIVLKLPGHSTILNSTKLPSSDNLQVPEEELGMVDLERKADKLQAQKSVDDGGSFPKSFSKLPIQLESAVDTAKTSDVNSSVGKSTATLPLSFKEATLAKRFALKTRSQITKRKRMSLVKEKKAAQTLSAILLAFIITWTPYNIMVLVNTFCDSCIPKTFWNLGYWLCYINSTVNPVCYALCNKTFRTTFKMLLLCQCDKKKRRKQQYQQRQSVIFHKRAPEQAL

[11] = biological target: T7, Muscarinic acetylcholine receptor M4 (Homo sapiens, UniProt P08173); test: Binding affinity to cloned human muscarinic M4 receptor expressed in CHO cells; assay type: cell-based; outline: as §3
T7 sequence (P08173 whole entry): T3 sequence (whole entry)

[12] = biological target: T2, Muscarinic acetylcholine receptor M2 (Homo sapiens); test: Efficacy of agonist at muscarinic M2 receptor in guinea pig atrium as ratio of Ka/ED50; assay type: functional, tissue-based; settings: Cavia porcellus; Cardiac atrium; target entry is the homologue from another species
Outline: (§4)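 Functional affinity constants (Ka) obtained in the atrium and ileum preparations. Full agonists: Furchgott-Bursztyn method. Partial agonists: Waud method, comparing their concentration-response curves with arecaidine propargyl ester, with equieffective concentrations read graphically. Ka was then related to ED50.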

[13] = biological target: Muscarinic acetylcholine receptor M3 (Cavia porcellus) (UniProt Q8VH26); test: Efficacy of agonist at muscarinic M3 receptor in guinea pig ileum as ratio of Ka/ED50; assay type: functional, tissue-based; outline: as §4

In the case of `C[C@H]1O[C@@H]([C@@H]2CCC[N+]2(C)C)C[S@@+]1[O-]` (stereo in doubt; (-)-8), the pKb [1] is reported as less than 5, the Activity [2] is reported as 0 and the pKb [3] is reported as less than 5. For the same molecule, the Activity [4] was 0, the pKb [5] was less than 5 and the pKb [6] was less than 5.
`C[C@@H]1O[C@H]([C@@H]2CCCN2C)C[S@@+]1[O-]` gave a Ki [7] greater than 100 µM, a Ki [8] greater than 100 µM and a Ki [9] greater than 100 µM. It also gave a Ki [10] greater than 100 µM, a Ki [11] greater than 100 µM and a pKb [1] of less than 5. It also gave an Activity [2] of 0, a pKb [3] of less than 5 and an Activity [4] of 0. The pKb [5] was less than 5 and the pKb [6] was less than 5.
`C[C@H]1O[C@@H](C[N+](C)(C)C)C[S+]1[O-]` (single isomer, unassigned; (-)) was tested, and the -logKa [2] was 5.22, the pD2 [2] was 6.66 and the -logKa [4] was 5.38. The pD2 [4] was 6.95, the Ratio [12] was 28 and the Ratio [13] was 37.
Work on `C[C@@H]1O[C@H]([C@H]2CCC[N+]2(C)C)C[S@+]1[O-]` yielded a Ki [7] greater than 100 µM, a Ki [8] greater than 100 µM and a Ki [9] greater than 100 µM. The Ki [10] was greater than 100 µM and the Ki [11] was greater than 100 µM.
With `C[C@@H]1O[C@H]([C@@H]2CCCN2C)C[S@+]1[O-]` the Ki [7] was greater than 100 µM, the Ki [8] was greater than 100 µM and the Ki [9] was 89.1 µM. It also gave a Ki [10] greater than 100 µM, a Ki [11] greater than 100 µM and a pKb [1] of less than 5. For the same molecule, the Activity [2] was 0, the pKb [3] was less than 5 and the Activity [4] was 0. It also gave a pKb [5] of less than 5 and a pKb [6] of less than 5.
Work on `C[C@@H]1O[C@H]([C@H]2CCCN2C)C[S@@+]1[O-]` yielded a Ki [7] greater than 100 µM, a Ki [8] greater than 100 µM and a Ki [9] greater than 100 µM. It also gave a Ki [10] greater than 100 µM and a Ki [11] greater than 100 µM.
`C[C@H]1O[C@@H]([C@@H]2CCC[N+]2(C)C)C[S@@+]1[O-].[I-]` (stereo in doubt; (+)-7) was tested, and the Ki [7] was 57.5 µM, the “Log Ki” value ([8]; cho) was less than -4 and the Ki [9] was 81.3 µM. For the same molecule, the “Log Ki” value ([10]; cho) was less than -4 and the “Log Ki” value ([11]; cho) was less than -4.
In the case of `C[C@H]1O[C@@H]([C@@H]2CCC[N+]2(C)C)C[S@+]1[O-]`, the Ki [7] is reported as greater than 100 µM, the Ki [8] is reported as greater than 100 µM and the Ki [9] is reported as 77.6 µM. It also gave a Ki [10] greater than 100 µM, a Ki [11] greater than 100 µM and a pKb [1] of less than 5. The Activity [2] was 0, the pKb [3] was less than 5 and the Activity [4] was 0. The pKb [5] was less than 5 and the pKb [6] was less than 5.
With `C[C@H]1O[C@@H]([C@@H]2CCCN2C)C[S@@+]1[O-]` the Ki [7] was greater than 100 µM, the Ki [8] was greater than 100 µM and the Ki [9] was greater than 100 µM. The Ki [10] was greater than 100 µM and the Ki [11] was greater than 100 µM.
With `C[C@H]1O[C@@H]([C@@H]2CCCN2C)C[S@+]1[O-]` the Ki [7] was greater than 100 µM, the Ki [8] was greater than 100 µM and the Ki [9] was 87.1 µM. For the same molecule, the Ki [10] was greater than 100 µM, the Ki [11] was greater than 100 µM and the pKb [1] was less than 5. The Activity [2] was 0, the pKb [3] was less than 5 and the Activity [4] was 0. It also gave a pKb [5] of less than 5 and a pKb [6] of less than 5.
